hERG rescue: hERG (human) protection from proarrhythmic block | Q12809 | AID 1511 | CHO-hERG, FluxOR thallium flux, dofetilide IC70 present | activation (rescue from dofetilide block), less the hit threshold, % at 10 µM | 0.51% of 310,000 active;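 active = activation above the mean of controls blocked by dofetilide plus 5 SD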;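 also: thallium influx through hERG after potassium depolarization seen as dye fluorescence rise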
KCNQ1 inh: inhibitors of human KCNQ1 potassium channel. P51787. CHO-K1 KCNQ1, FluxOR thallium flux fluorescence; stronger effect = higher value. B-score at 10 µM. 1.3% of 310,000 active;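 active = compounds whose thallium flux B-score, printed positive for inhibition, exceeds three library SD while starting fluorescence stays within three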;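 also: channel opened by potassium depolarization with thallium stimulus after 20 min compound exposure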
KCNK9 inh: human KCNK9 channel inhibition; B-score at 10 µM; HEK293 KCNK9, FluxOR thallium flux fluorescence; stronger effect = lower value; 1.2% of 310,000 active;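 active = ratio B-score over 3 SD below the library mean, with starting fluorescence within 5 SD of its mean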;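 also: negative B-score means less thallium flux so channel inhibition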
KCNK3 inh: human KCNK3 channel inhibition, primary screen | CHO-KCNK3 thallium flux, FluxOR fluorescence; stronger effect = lower value | B-score at 10 µM | 0.84% of 340,000 active;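 active = B-score under library mean minus 4 SD, starting fluorescence ratio at most library mean plus 5 SD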;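 also: more negative B-score means stronger inhibition of thallium flux through KCNK3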
KCNQ1 pot: human KCNQ1 channel potentiation or activation; 0.35% of 310,000 active; P51787; CHO-K1 KCNQ1, thallium flux FluxOR fluorescence; stronger effect = higher value; B-score at 10 µM;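 active = fluorescence ratio B-score, a plate-corrected score, at least three library SD, with initial intensity B-score within 5 SD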
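Assay system: CHO-K1 cells stably expressing KCNQ1. Medium: assay buffer for compound exposure, DMSO matched across wells. Timing: 37 °C overnight plating, 90-min dark dye load, 20-min compound pretreatment. Signal: kinetic FluxOR fluorescence, 10 s baseline plus 110 s post-stimulus.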
KCNK9 inh conf: human KCNK9 inhibitor confirmation. HEK293 KCNK9 cells, FluxOR thallium flux fluorescence. AID 492992. 43% of 4,900 active. inhibition, % at 10 µM. shares compounds with KCNK9 inh;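 active = thallium signal inhibited by more than 5 SD of the compound-free buffer control wells, on both duplicate plates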;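 also: 0% = assay buffer control wells without compound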
Kir2-1 spec: mouse Kir2.1 off-target activity of KCNK9 modulators; shares compounds with KCNK9 inh; Kir2.1 cells, FluxOR thallium flux fluorescence; inhibition, % at 10 µM; 4% of 4,900 active; AID 492993;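 active = thallium signal drop more than 5 SD beyond the mean of the no-compound control wells, seen in both duplicate plates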;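 also: signal is fluorescence rise after thallium addition divided by baseline fluorescence; plate controls were assay buffer only for no effect and full block by chlorpromazine control for full effect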
Target sequence (P35561 whole entry, looked up): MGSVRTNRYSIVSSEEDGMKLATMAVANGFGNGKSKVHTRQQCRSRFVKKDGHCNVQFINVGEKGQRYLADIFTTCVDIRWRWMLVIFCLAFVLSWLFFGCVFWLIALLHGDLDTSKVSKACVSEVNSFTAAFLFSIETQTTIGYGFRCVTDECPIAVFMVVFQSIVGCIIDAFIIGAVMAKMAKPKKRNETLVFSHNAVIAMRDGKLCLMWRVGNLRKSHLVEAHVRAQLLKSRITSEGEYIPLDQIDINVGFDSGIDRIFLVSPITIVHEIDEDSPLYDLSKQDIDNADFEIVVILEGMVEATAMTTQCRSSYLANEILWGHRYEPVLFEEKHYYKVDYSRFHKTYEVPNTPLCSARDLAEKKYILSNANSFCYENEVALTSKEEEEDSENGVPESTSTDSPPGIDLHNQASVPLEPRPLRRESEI
HEK293 Tl ctr: second counter-screen for KCNK9 modulators: effect in non-induced cells; inhibition, % at 10 µM; shares compounds with KCNK9 inh; 40% of 4,900 active; non-induced KCNK9-HEK293, FluxOR thallium flux;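 active = thallium signal drop beyond 5 SD of the untreated control mean, on both duplicate plates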;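 also: plate controls were buffer only IC0 wells for no effect and SID17386958 at its maximal inhibitory level for full effect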
* marks the source's active call; other numbers are inactive results; i = inactive; x = no result shown. In the library only some 3.1% were active in any assay of this set; here they are far more common.

SMILES	hERG rescue	KCNQ1 inh	KCNK9 inh	KCNK3 inh	KCNQ1 pot	KCNK9 inh conf	Kir2-1 spec	HEK293 Tl ctr
CCC(C)n1c(SCC(=O)Nc2ccccc2C(F)(F)F)nc2ccsc2c1=O (stereo unspecified)	-10	i	-8.9*	i	i	26%*	i	26%*
Cn1nc(C(F)(F)F)c(/C=N/OC(=O)c2ccccc2Cl)c1SCc1ccccc1Cl	-14	i	-10*	i	i	44%*	i	36%*
Cc1ccc(NC(=O)COC(=O)c2c[nH]c3ccccc23)cc1C	x	x	x	i	x	x	x	x
CC(c1ccco1)N(C(=O)CSc1ccc(Br)cc1)c1ccccn1 (stereo unspecified)	-15	i	-8.9*	-9.8*	i	i	37%*	38%*
CCn1cc(/C=C(\NC(=O)c2ccccc2F)C(=O)NCCN2CCOCC2)c2ccccc21	-11	i	i	i	i	i	i	i
CC1CC(C)CN(S(=O)(=O)c2ccc(Oc3ccc([N+](=O)[O-])cc3)cc2)C1 (stereo unspecified)	-9	i	i	i	i	i	i	i
CC(C)NC(=O)c1cc2cc(Br)ccc2oc1=O	-6	i	i	i	i	x	x	x
Fc1ccccc1C1c2cccn2CCN1C(=S)Nc1cccc(Br)c1 (stereo unspecified)	-8	i	-11*	i	i	36%*	i	48%*
CCOC(=O)C1C(=O)C=C(/C=C/c2ccc(N(C)C)cc2)CC1c1ccccc1 (stereo unspecified)	-28	8*	-8.2*	i	i	46%*	38%*	64%*
COc1cc(NS(=O)(=O)c2ccc(N/C=C(\C#N)c3nc4cc(Cl)ccc4o3)cc2)nc(OC)n1	-8	i	i	i	i	i	i	i
CO/N=C(\c1nonc1N)N1CCN(c2ccc(Cl)cc2[N+](=O)[O-])CC1	-14	i	-8.3*	i	i	32%*	i	39%*
O=C(c1ccc2ccccc2c1)C1CCCN(C(=O)c2cnccn2)C1 (stereo unspecified)	-11	i	i	i	i	i	i	i
C(=N\N1CCN(Cc2cccc3ccccc23)CC1)/c1ccco1	-12	i	i	i	i	i	i	i
CCc1[nH]nc(C(=O)N2CCCC(CCC(=O)N3CCN(c4ccccn4)CC3)C2)c1C (stereo unspecified)	-8	i	i	i	i	x	x	x
Cc1cc(C)c(OCC(=O)OC(C)C(=O)N2CCc3ccccc32)c(C)c1 (stereo unspecified)	-13	i	i	i	i	x	x	x
CCOC(=O)c1ccc(NC(=O)C2C3CCCCC32)cc1 (stereo unspecified)	-3	i	-9.4*	i	i	i	i	i
O=C(CN1CCC(n2nnc3cc(F)ccc32)CC1)NCCc1nc2ccccc2[nH]1	-4	i	i	i	i	x	x	x
CC(=O)c1ccc(OC(=O)CCN2c3ccccc3Sc3ccccc32)cc1	-7	i	-12*	i	i	74%*	i	28%*
Cc1cc(N/N=C/c2ccccc2Cl)nc(NCc2ccccc2)n1	-13	i	i	i	i	i	i	i
CC(=O)N(CCC(c1ccco1)C(C)C)Cc1ccc(OC(C)C)cc1 (stereo unspecified)	-16	i	-16*	i	i	37%*	i	43%*
COc1ccccc1/C=C/C(=O)N1CCc2cc(OC)c(OC)cc2C1C (stereo unspecified)	0	i	i	i	i	x	x	x
CCc1sc(NS(C)(=O)=O)nc1-c1ccccc1	-5	i	i	i	i	x	x	x
COc1cccc(C2CC(=O)N3CN(c4cccc(Cl)c4C)CSC3=C2C#N)c1OC (stereo unspecified)	-12	i	i	i	i	i	i	i
CC(CCc1ccc(O)cc1)NCc1ccc(Br)cc1 (stereo unspecified)	-5	i	i	i	i	x	x	x
COc1ccc(CN2CCCC(C(=O)c3ccc(Cl)cc3)C2)cc1Cn1cccn1 (stereo unspecified)	-23	i	i	i	i	i	i	i
SMILES	hERG rescue	KCNQ1 inh	KCNK9 inh	KCNK3 inh	KCNQ1 pot	KCNK9 inh conf	Kir2-1 spec	HEK293 Tl ctr
CNC(=O)OCN1C(=O)C2CC=CCC2C1=O (stereo unspecified)	x	x	x	i	x	x	x	x
COc1cccc(C2=NN(C(=O)c3ccc(C)o3)C(O)(C(F)(F)F)C2)c1 (stereo unspecified)	-16	i	i	i	i	x	x	x
CCCCc1c(C)nc2cc(-c3ccco3)[nH]n2c1=O	-7	i	i	i	i	x	x	x
Cn1cc(/C=N/n2cnc3scc(-c4ccc(Cl)cc4)c3c2=O)c2ccccc21	-5	i	i	i	i	i	i	i
CC1(C(=O)CSc2nc3ccccc3[nH]2)CCC(=O)O1 (stereo unspecified)	-7	i	i	i	i	x	x	x
CCOC(=O)N1CCN(Cc2nnc(-c3ccccc3C)o2)CC1	-3	i	i	i	i	x	x	x
Cc1ccccc1Nc1nnc(SCC2CCCCO2)s1 (stereo unspecified)	-6	i	-8.8*	i	i	i	i	i
CC(C)C(=O)N1CCN(c2nc(-c3ccccc3)c3c(c2C#N)CCCC3)CC1	-16	i	-8.6*	i	i	40%*	i	i
CCCCCc1nnc(NC(=O)c2ccc3nc[nH]c3c2)s1	x	x	x	i	x	x	x	x
CSc1ccc(/C=C/C(=O)OCC(=O)NCC2CCCO2)cc1 (stereo unspecified)	x	x	x	i	x	x	x	x
Cc1nn(Cc2ccccc2)c(C)c1C(=O)OCC(=O)c1cc(C)n(CC(F)(F)F)c1C	-10	i	i	i	i	i	i	i
CC(C)C(=O)NC(c1ccc(Cl)cc1Cl)c1ccc2cccnc2c1O (stereo unspecified)	-8	i	i	i	i	i	i	28%*
COc1ccc2cc(C(=O)C3CCCN(C(=O)/C=C/c4ccccn4)C3)ccc2c1 (stereo unspecified)	-5	i	i	i	i	i	i	i
CC(C)(C)c1ccc(/C=N/NC(=S)NC2CCCCC2)cc1	-7	i	i	i	i	i	i	i
Cc1cc(C)c(C)c(S(=O)(=O)N2CCC(C(=O)N3CC(C)CC(C)C3)CC2)c1C (stereo unspecified)	-12	i	i	i	i	x	x	x
CCOC(=O)/C(=N\Nc1ccccc1Cl)N1CCN(c2ccccc2OC)CC1	-11	i	-10*	i	i	32%*	i	29%*
CCN(C(=O)/C=C/c1ccccc1)C1CCCCC1	-10	i	i	i	i	i	i	i
Oc1ccccc1-c1nc(N2CCCC2)c2ccccc2n1	-4	i	i	i	i	x	x	x

Screens deposited in PubChem BioAssay by Johns Hopkins Ion Channel Center.
